Screening results from PubChem.
PLK1 kinase inh: human PLK1 kinase inhibitors, primary screen, biochemical, TR-FRET | Serine/threonine-protein kinase PLK1 (Homo sapiens), P53350 | recombinant PLK1 kinase, TR-FRET peptide phosphorylation | inhibition, % at 10 µM | actives 0.53% (n = 97,000) | AID 619, 2007;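 active = inhibition of 50% or more in the single-concentration screen; inactive = inhibition below 50%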;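 also: 0% = DMSO max control and 100% = H-89 dihydrochloride min control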
PTPN22 inh 2: PTPN22 phosphatase inhibitors, primary screen, biochemical, DiFMUP fluorescence, 2 µM. Tyrosine-protein phosphatase non-receptor type 22 (Homo sapiens), Q9Y2R2. recombinant LYP catalytic domain. inhibition, % at 2 µM. actives 0.21% (n = 96,000). AID 640, 2007;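 active = inhibition at 2 µM at or above a set limit, the screen mean plus 3 SD, cut at about 24% in these data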;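 also: 0% = DMSO with enzyme and 100% = enzyme fully blocked by orthovanadate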
EphB4 antag: EphB4-ephrin-B2 interaction antagonists, primary screen, biochemical, TNYL-RAW peptide probe, fluorescence polarization; Ephrin type-B receptor 4 (Homo sapiens), P54760; EphB4 LBD / TNYL-RAW-Alexa532 peptide; inhibition, % at 7 µM; actives 0.15% (n = 97,000); AID 720, 2007;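 active = inhibition above the screen-wide mean inhibition plus 3 SD, cut at about 15% in these data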;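 also: 0% = DMSO wells and 100% = excess unlabeled TNYL-RAW peptide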
LYP act: LYP phosphatase activators, primary screen, biochemical, DiFMUP fluorescence, 2 µM. Tyrosine-protein phosphatase non-receptor type 22 (Homo sapiens), Q9Y2R2. recombinant LYP; 0 = plate median, 100 = signal doubled. activation, % at 2 µM. actives 0.11% (n = 96,000);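 active = activation at 2 µM above a set limit, the mean plus 5 SD, cut at about 37% in these data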
HIV Rev-RRE inh: HIV-1 Rev-RRE binding inhibitors, primary screen, biochemical, FRET, protein-RNA interaction; P05866; Rev peptide-RRE RNA binding; inhibition, % at 8 µM; actives 0.79% (n = 97,000); AID 704, 2007;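 active = inhibition above the screen-wide mean plus 3 SD, cut at about 35% in these data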;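 also: 0% = median DMSO wells and 100% = median Neomycin B control wells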
Target sequence (P05866 whole entry, looked up): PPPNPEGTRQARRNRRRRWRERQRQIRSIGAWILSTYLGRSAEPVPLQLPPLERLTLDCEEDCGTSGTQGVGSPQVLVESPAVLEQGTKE
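Test system: labelled RRE RNA duplex and labelled Rev peptide. Times: 5 min compound–RNA preincubation, then 15 min with peptide, 25 °C. Doses: single-dose 8 µM. Measured by: FRET, excitation 480 nm, emission 540 nm donor and 671 nm acceptor. Measure: % inhibition of FRET ratio versus controls.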
PLK1 PBD inh: Plk1 polo box domain binding inhibitors, primary screen, biochemical, fluorescence polarization; AID 693, 2007; Serine/threonine-protein kinase PLK1 (Homo sapiens), P53350; Plk1 PBD phosphopeptide binding; actives 0.13% (n = 97,000); inhibition, %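 (tested at about 20 µM)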; in the data active = inhibition above about 34%, passing the limit was not always enough
Starred values were filed as active, the others as inactive; [ ] = remark or other dose. Only some compounds are listed: those with a hit (about 1.8% of all), similar ones and a draw of the others.

Screening Cc1c(-n2cc(C(=O)c3cc(Br)ccc3O)cc(C#N)c2=O)c(=O)n(-c2ccccc2)n1C returned PLK1 kinase inh -13, PTPN22 inh 2 9, EphB4 antag 3, LYP act -11, HIV Rev-RRE inh 74*[fluorescence artefact?] and PLK1 PBD inh -76.
CCCN1C(=O)/C(=C/C=C2\N(CC)c3ccccc3C2(C)C)SC1=S was read as PLK1 kinase inh -21, PTPN22 inh 2 2, EphB4 antag 0, LYP act 2, HIV Rev-RRE inh 136*[fluorescence artefact?] and PLK1 PBD inh -224.
Screening CCN(C(=O)Cc1ccc(Br)cc1)C1CCCCC1 returned PLK1 kinase inh -4, PTPN22 inh 2 -6, EphB4 antag 3, LYP act 6, HIV Rev-RRE inh 7 and PLK1 PBD inh -3.
Screening CCNc1ccccc(C(=O)/C=C/c2ccc3c(c2)OCO3)c1=O returned PLK1 kinase inh 8, PTPN22 inh 2 -30, EphB4 antag -2, LYP act 30, HIV Rev-RRE inh 55* and PLK1 PBD inh 7.
`O=C(Nc1nnc(COc2ccc(Cl)cc2)s1)c1ccc([N+](=O)[O-])cc1` gave PLK1 kinase inh -5, PTPN22 inh 2 24*, EphB4 antag 3, LYP act -22, HIV Rev-RRE inh 5 and PLK1 PBD inh 5.
Screening CCOc1ccccc1C1C(C#N)=C(N)SC(N)=C1C#N returned PLK1 kinase inh -3, PTPN22 inh 2 2, EphB4 antag 2, LYP act -3, HIV Rev-RRE inh 37* and PLK1 PBD inh -33.
For CC1(C)CC(=O)C2=C(C1)Nc1ccccc1NC2c1nc2ccccc2[nH]1 (stereo not drawn) the results were PLK1 kinase inh -14, PTPN22 inh 2 -6, EphB4 antag -9, LYP act 3, HIV Rev-RRE inh 0 and PLK1 PBD inh 31.
`Cc1cccc(NC(=O)CSc2nnc(-c3ccc(S(=O)(=O)N4CCCC4)cc3)o2)c1` gave PLK1 kinase inh 1, PTPN22 inh 2 -10, EphB4 antag 17*, LYP act 9, HIV Rev-RRE inh 4 and PLK1 PBD inh 6.
For Cc1c(Cl)cccc1N1CC(C(=O)Nc2nccs2)CC1=O (stereo not drawn) the results were PLK1 kinase inh 53*, PTPN22 inh 2 0, EphB4 antag 1, LYP act -2, HIV Rev-RRE inh 2 and PLK1 PBD inh -5.
`Cc1ccc(CC(=O)Nc2ccccc2N2CCOCC2)cc1C` gave PLK1 kinase inh 0, PTPN22 inh 2 12, EphB4 antag 2, LYP act -12, HIV Rev-RRE inh 19 and PLK1 PBD inh -12.
Screening CCOC(=O)C1=C(CSc2nc(-c3ccccc3)ccc2C#N)OC(N)=C(C#N)C1c1ccc(OC)cc1 (stereo not drawn) returned PLK1 kinase inh -5, PTPN22 inh 2 5, EphB4 antag -3, LYP act -8, HIV Rev-RRE inh 44* and PLK1 PBD inh -17.
Screening Oc1ccccc1-c1nnc(-c2ccc(C(F)(F)F)cc2)o1 returned PLK1 kinase inh -3, PTPN22 inh 2 8, EphB4 antag 2, LYP act -10, HIV Rev-RRE inh 12 and PLK1 PBD inh -11.
CCN(CC)c1ccc2cc(-c3nc4ccccc4n3C)c(=O)oc2c1 was read as PLK1 kinase inh -36, PTPN22 inh 2 5, EphB4 antag 0, LYP act -6, HIV Rev-RRE inh 132*[fluorescence artefact?] and PLK1 PBD inh -11.
For O=c1c(O)c(-c2cccs2)oc2ccc(Cl)cc12 the results were PLK1 kinase inh -21, PTPN22 inh 2 0, EphB4 antag 5, LYP act -1, HIV Rev-RRE inh 102*[fluorescence artefact?] and PLK1 PBD inh -210.
O=c1[nH]c(CN2CCN(C/C=C/c3ccccc3)CC2)nc2cc(Cl)ccc12 was read as PLK1 kinase inh 69*, PTPN22 inh 2 -5, EphB4 antag -6, LYP act 3, HIV Rev-RRE inh 11 and PLK1 PBD inh -18.
Screening Cc1ccc(NC(=O)N(C2=NCC(C)S2)c2ccccc2)cc1 (stereo not drawn) returned PLK1 kinase inh -14, PTPN22 inh 2 -1, EphB4 antag 0, LYP act 2, HIV Rev-RRE inh 10 and PLK1 PBD inh -10.
